# From PubChem BioAssay
# G6PDH counter: L. mesenteroides G6PDH inhibitors, counter-screen for G6PDH-coupled screening assays, biochemical, Leuconostoc mesenteroides enzyme; inhibition, % at 5 µM; 200,000 tested, 0.12% active; AID 1020, 2008; Purified L. mesenteroides G6PDH, diaphorase/resazurin coupled fluorescence, 45 min; glucose-6-phosphate dehydrogenase [Leuconostoc mesenteroides]; in the data active = inhibition above about 50%
# Diaph inh CS: diaphorase inhibitors and chemical oxidizers, primary screen, counter-screen for diaphorase-coupled primary assays, biochemical, uHTS, resorufin fluorescence | diaphorase resazurin-to-resorufin fluorescence, NADH, 16 min; bacterial (C. kluyveri) enzyme, not human | inhibition, % at 20 µM | 190,000 tested, 0.69% active | AID 1217, 2008;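 active = primary screen inhibition at 20 µM above a set limit, cut at about 50% in these data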;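 note: plate controls were DMSO with full reaction for no effect and wells lacking NADH for full effect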
#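 System: Bacterial diaphorase enzyme (C. kluyveri) | Incubation: 16-min room-temperature incubation before reading | Benchmarks: No-NADH positive control and DMSO neutral control | Measured by: Resorufin fluorescence 544/590 nm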
# HKDC1 inh: HKDC1 hexokinase inhibitors, primary screen, biochemical, fluorescence, uHTS | 340,000 tested, 0.16% active | inhibition, % at 20 µM | recombinant HKDC1, G6PDH/diaphorase resazurin coupled fluorescence | AID 493160, 2011 | Q2TB90;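 active = inhibition above about 35% when tested at 20 µM, limit read from the data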;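 note: plate controls were DMSO wells with enzyme for no effect and DMSO wells lacking enzyme for full effect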
# Target sequence (Q2TB90 whole entry, looked up): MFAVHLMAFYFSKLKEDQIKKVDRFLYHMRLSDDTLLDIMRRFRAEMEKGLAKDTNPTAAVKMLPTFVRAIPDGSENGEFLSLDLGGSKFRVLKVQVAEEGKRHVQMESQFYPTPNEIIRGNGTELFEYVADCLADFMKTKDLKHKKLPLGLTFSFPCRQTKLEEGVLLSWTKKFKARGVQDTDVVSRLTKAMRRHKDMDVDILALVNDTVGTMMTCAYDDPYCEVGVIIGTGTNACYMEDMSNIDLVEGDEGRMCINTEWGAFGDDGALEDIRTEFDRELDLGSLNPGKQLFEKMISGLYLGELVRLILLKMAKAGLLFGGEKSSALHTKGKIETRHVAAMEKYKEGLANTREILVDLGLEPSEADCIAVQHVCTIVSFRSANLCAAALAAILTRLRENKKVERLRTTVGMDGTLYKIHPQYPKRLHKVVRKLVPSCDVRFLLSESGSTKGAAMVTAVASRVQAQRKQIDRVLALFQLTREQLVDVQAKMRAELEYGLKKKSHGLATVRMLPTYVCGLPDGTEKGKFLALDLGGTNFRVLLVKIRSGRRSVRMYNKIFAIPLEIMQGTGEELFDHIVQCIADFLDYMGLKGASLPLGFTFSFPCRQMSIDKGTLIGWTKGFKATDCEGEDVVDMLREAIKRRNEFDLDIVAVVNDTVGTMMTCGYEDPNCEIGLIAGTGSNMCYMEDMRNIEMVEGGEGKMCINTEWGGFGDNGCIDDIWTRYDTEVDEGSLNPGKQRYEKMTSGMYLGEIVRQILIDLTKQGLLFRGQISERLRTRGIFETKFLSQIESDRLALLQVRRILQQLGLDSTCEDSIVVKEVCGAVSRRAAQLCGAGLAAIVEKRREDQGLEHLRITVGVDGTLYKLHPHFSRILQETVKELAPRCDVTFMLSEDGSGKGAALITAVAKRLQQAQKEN
#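 System: Recombinant HKDC1 hexokinase | Amount: HKDC1 at 5 µg/mL | Reagent: Glucose with 1 mM ATP | Doses: Single 20 µM dose | Incubation: Reaction time 90 min, room temperature, protected from light | Signal: Coupled resazurin fluorescence, excitation 525 nm, emission 613 nm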
# Diaph act CS: compounds boosting diaphorase resazurin reduction – biochemical, uHTS, resorufin fluorescence, counter-screen for diaphorase-coupled primary assays, primary screen. Diaphorase/resazurin coupled assay, 16 min; active compounds read high; 1 = vehicle wells, 0 = NADH-free wells. activation factor at 20 µM. 190,000 tested, 0.005% active. AID 1229, 2008;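 active = diaphorase activity raised at least twofold by the compound at 20 µM; inactive = activation factor below 2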
#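 Assay system: Purified diaphorase enzyme from Clostridium kluyveri | Amount: Enzyme 0.07 U/mL final | Dosing: Compound 20 µM once, DMSO 1% | Timing: 16 min reaction at room temperature | Detection: Fluorescence, excitation 544 nm and emission 590 nm | Evaluation: Higher resorufin formation from activation or reduction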
# PfG6PD inh: PfG6PD enzyme inhibitors, primary screen, biochemical, fluorescence intensity, uHTS; 350,000 tested, 0.78% active; PfGluPho enzyme, NADPH resazurin-diaphorase fluorescence; glucose-6-phosphate dehydrogenase-6-phosphogluconolactonase (Plasmodium falciparum 3D7); AID 504690, 2011; inhibition, % at 20 µM;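 active = inhibition reaching at least a set limit at 20 µM in the primary screen, cut at about 59% in these data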;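 note: 0% = DMSO wells with substrate and 100% = DMSO wells lacking glucose-6-phosphate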
# PfG6PD confirm: PfG6PD inhibitors, hit retest, confirmation, biochemical, fluorescence intensity, single concentration; 2,400 tested, 34% active; shares compounds with PfG6PD inh; recombinant PfGluPho, NADPH-diaphorase-resazurin fluorescence; AID 504753, 2011; inhibition, % at 20 µM;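 active = inhibition of at least 50% at 20 µM in any single replicate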;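 note: 0% = DMSO with substrate and 100% = DMSO lacking glucose-6-phosphate substrate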
# Diaphorase 10uM: diaphorase inhibitors and chemical oxidizers, confirmation, counter-screen for P. falciparum G6PD inhibitor project, biochemical, fluorescence intensity, 10 µM NADPH | shares compounds with PfG6PD inh | diaphorase-coupled resazurin reduction, NADPH 10 uM | inhibition, % at 20 µM | 820 tested, 39% active | AID 504862, 2011;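 active = average inhibition reaching 50% or more with the compound at 20 µM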;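 note: resorufin red fluorescence formed as diaphorase reduces resazurin using NADPH; 0% = DMSO with enzyme and 100% = DMSO without enzyme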
# Diaphorase 30uM: diaphorase inhibitors and chemical oxidizers, confirmation, counter-screen for P. falciparum G6PD inhibitor project, biochemical, fluorescence intensity, 30 µM NADPH | Diaphorase/resazurin coupled assay, resorufin fluorescence | inhibition, % at 20 µM | shares compounds with PfG6PD inh | 820 tested, 29% active;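 active = inhibition averaging 50% or more, tested at 20 µM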;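 note: 0% = DMSO with enzyme and 100% = DMSO wells lacking diaphorase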
# Active calls of the source: *; x = no result given. Most compounds without a hit are left out; they make up all but 1.3% or so of the library.
SMILES,G6PDH counter,Diaph inh CS,HKDC1 inh,Diaph act CS,PfG6PD inh,PfG6PD confirm,others
CCSc1nnc(NC(=O)c2ccccc2)s1,1,16,-5,0.8,62*,21,
CC1(C)Cc2c(sc(NC(=O)c3ccco3)c2C(=O)O)CO1,3,18,-9,0.8,-5,x,
Cc1ccc(Nc2n[nH]c(=S)s2)cc1F,x,x,-2,x,72*,23,
Brc1ccc(-c2csc(NNC3=NCCCCC3)n2)cc1,-1,6,-1,0.9,37,x,
COc1ccc(OCC(=O)N(C)CC2COc3ccccc3O2)cc1 (stereo not drawn),x,x,-7,x,-6,x,
O=C(CSc1nnc2c(n1)[nH]c1ccccc12)Nc1cccc(S(=O)(=O)N2CCOCC2)c1,x,x,8,x,62*,16,
CCOC(=O)c1c(CSCc2ccccc2)oc2ccc(O)c(CN(C)C)c12,x,x,0,x,59*,40,
CC(Sc1ccccc1)C(=O)N/N=C/c1ccccc1 (stereo not drawn),x,x,1,x,77*,41,
O=C(CCl)N(O)c1ccc(C=Cc2ccccc2)cc1,x,x,0,x,62*,-6,
CCOc1ccc(Cl)cc1/C=N/NC(N)=O,4,10,4,0.9,79*,53*,Diaphorase 10uM=47;Diaphorase 30uM=38
COc1ccccc1N1CCN(S(=O)(=O)c2c(C(=O)N3CCOCC3)c(C)n(C)c2C)CC1,x,x,1,x,-5,x,
CCN(CC)CCCN1C=C2C(=O)C(C)(OC(=O)CCc3ccccc3)C(=O)C=C2C=C1c1ccc(C#N)cc1 (stereo not drawn),x,x,13,x,30,x,
CCn1c(NC(=O)c2ccc(C)cc2)c2ccccc2nc1=O,-12,-4,-3,1,72*,36,
CSc1nc(-c2ccc(C)cc2)[nH]c1S(=O)(=O)c1ccccc1,2,19,-7,0.8,-5,x,
CN(C(=O)c1ccc(Br)o1)C1CCCCC1,x,x,-1,x,12,x,
CCSc1nnc(Nc2ccc(C)cc2)s1,6,7,-1,0.9,66*,24,
CC(=O)Nc1cc(OC(C)=O)c2nonc2c1OC(C)=O,59*,76*,9,0.2,80*,53*,Diaphorase 10uM=18;Diaphorase 30uM=24
COc1ccc(-n2cc(-c3ccccc3)[nH]c2=S)cc1,-13,15,-1,0.8,38,x,
CC(OC(=O)Cc1c(F)cccc1Cl)C(=O)NC1(C#N)CCCCC1 (stereo not drawn),x,x,-1,x,-6,x,
Cc1ccc(C(=O)Sc2cccccc2=O)cc1,x,x,-4,x,39,x,
CC(OC(=O)/C=C/c1ccco1)C(=O)NC1CCCCC1C (stereo not drawn),x,x,-1,x,0,x,
O=C(NC1CCCCC1)c1cccc(NC(=O)c2ccccc2Cl)c1,x,x,x,x,-10,x,
CC1=CC(C)(C)Nc2ccc(OC(=O)CN3C(=O)c4cccc5cccc(c45)C3=O)cc21,45,58*,26,0.4,91*,85*,Diaphorase 10uM=39;Diaphorase 30uM=25
COc1cccc(CN(C)C(=O)c2ccc(Cl)c(S(=O)(=O)N3CCCCCC3)c2)c1OC,x,x,-2,x,-6,x,
COc1ccccc1/C=C/C(=O)NCC(=O)N/N=C/c1ccccc1,10,-11,1,1.1,-8,x,
SMILES,G6PDH counter,Diaph inh CS,HKDC1 inh,Diaph act CS,PfG6PD inh,PfG6PD confirm,others
Nc1nonc1-n1nnc(C(=O)N/N=C/c2cccc(Cl)c2)c1-c1cccs1,x,x,5,x,126*,98*,Diaphorase 10uM=94*;Diaphorase 30uM=75*
O=C(NCCCN1CCCC1=O)Nc1ccccc1F,x,x,5,x,-2,x,
Cc1[nH]c2c(ccc3cccnc32)c1C,x,x,2,x,18,x,
CCn1ccnc1CN(C)C(=O)C1CCC(=O)N(Cc2cccc(F)c2)C1 (stereo not drawn),x,x,-4,x,1,x,
CC(=NNC(=S)N1CCN(c2ccccn2)CC1)c1ccccn1,x,x,-21,x,84*,30,
CCCCC1C(=O)N(c2ccccc2)N(c2ccc(O)cc2)C1=O (stereo not drawn),x,x,-2,x,78*,54*,Diaphorase 10uM=-26;Diaphorase 30uM=-36
O=C(Nc1nc2c(s1)CCCC2)c1ccc(N2C(=O)CCC2=O)cc1,x,x,5,x,6,x,
Cc1cc(C)n(-c2ccc(N3CCOCC3)nn2)n1,30,9,-10,0.9,-22,x,
O=C(Nc1sc2c(c1C(=O)O)CCCC2)c1ccc(F)cc1,x,x,6,x,93*,73*,Diaphorase 10uM=55*;Diaphorase 30uM=55*
Cc1ccn2cc(-c3cnoc3C)nc2c1,-4,12,-5,0.9,17,x,
CC(C)(C)c1nnc(NC(=O)c2ccc(Cl)nc2)s1,4,-7,-12,1.1,103*,95*,Diaphorase 10uM=81*;Diaphorase 30uM=62*
CCNC(=O)NC(=O)COC(=O)c1ccccc1SCC(=O)NC(=O)NCC,11,7,-1,0.9,59*,32,
COC1=C(Br)C(=O)c2nc(C)ccc2C1=O,x,x,x,x,101*,74*,Diaphorase 10uM=46;Diaphorase 30uM=37
O=C1C=CC2=C3c4cc(O)c(O)cc4CC3(O)COC2=C1O (stereo not drawn),x,x,34,x,81*,68*,Diaphorase 10uM=16;Diaphorase 30uM=22
O=C(CCNC(=O)c1ccco1)NCc1ccc(F)cc1,x,x,-3,x,3,x,
